This is an account of results in ChEMBL document CHEMBL4425125, “Development of a Dual-Acting Antibacterial Agent (TNP-2092) for the Treatment of Persistent Bacterial Infections” (J Med Chem, 2016).

Structures are written as SMILES. In brackets after ≈: the same amount, converted by molar mass.

The subject of assay [1] is Staphylococcus aureus. Description: Bactericidal activity against methicillin-sensitive Staphylococcus aureus 29213 infected in mouse macrophages assessed as induction of bacterial kill at 4 ug/ml in presence of 4 ug/ml rifampin after 24 hrs. Type of assay: functional.
In assay [2] the test system is Staphylococcus aureus. Description: Antimicrobial activity against methicillin-resistant Staphylococcus aureus 67-0. Type of assay: functional.
For assay [3], the system named is Staphylococcus aureus. The assay can be described thus: Antimicrobial activity against wild type Staphylococcus aureus. Type of assay: functional.
Assay [4] relates to Staphylococcus aureus. The assay can be described thus: Antimicrobial activity against Staphylococcus aureus isogenic forms expressing rpoB H481Y/gyrA S84L/parC S80F mutant. Type of assay: functional. An outline of the steps: (§1)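 MIC (μg/mL) on otherwise isogenic derivatives of S. aureus ATCC 29213 that carry the rifamycin-resistance allele rpoB H481Y and/or the quinolone-resistance alleles parC S80F and gyrA S84L. The wild-type parent is the reference strain. MICs were determined both by agar dilution and by broth dilution, tested side by side on the same panel.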

For assay [5], the system named is Staphylococcus aureus. Description: Antimicrobial activity against Staphylococcus aureus isogenic forms expressing rpoB H481Y and gyrA S84L mutant. Type of assay: functional.
Assay [6] deals with Staphylococcus aureus. The assay can be described thus: Antimicrobial activity against Staphylococcus aureus isogenic forms expressing rpoB H481Y and parC S80F mutant. The assay is classed as functional. An outline of the steps:
as §1

Assay [7] deals with Staphylococcus aureus. The assay can be described thus: Antimicrobial activity against Staphylococcus aureus isogenic forms expressing gyrA S84L mutant. The assay is classed as functional.
For assay [8], the system named is Staphylococcus aureus. Description: Antimicrobial activity against Staphylococcus aureus isogenic forms expressing rpoB H481Y mutant. Type of assay: functional.
Assay [9] has as its system Staphylococcus aureus. Description: Antimicrobial activity against Staphylococcus aureus isogenic forms expressing gyrA S84L and parC S80F mutant. The assay is classed as functional. The gist of the method: as §1
Assay [10] concerns Staphylococcus aureus. The assay can be described thus: Bactericidal activity against methicillin-resistant Staphylococcus aureus 67-0. Type of assay: functional.
Assay [11] relates to Staphylococcus aureus. Description: Antimicrobial activity against Staphylococcus aureus isogenic forms expressing parC S80F mutant. Type of assay: functional. An outline of the steps:
as §1

The target of assay [12] is DNA topoisomerase 2-alpha (Homo sapiens) (UniProt P11388).
Assay [13] addresses DNA gyrase (Staphylococcus aureus) (UniProt P0A0K8+P20831).
The target in assay [14] is Topoisomerase IV (Staphylococcus aureus) (UniProt P0C1U9+P0C1S7).
The test system of assay [15] is Staphylococcus aureus.

As for `COc1c(N2C[C@@H]3CCCN[C@@H]3C2)c(F)cc2c(=O)c(C(=O)O)cn(C3CC3)c12` [MOXIFLOXACIN], the Activity entry in [1] is “<=99.9%”.
The MIC is the least concentration at which growth counts as inhibited. The low end stands for inhibition by little substance, the high end for a need for much substance. Broadly, the MBC is the smallest concentration meeting the test's criterion for killing. Low readings indicate more potent killing, high ones less potent killing. Turning to `C[C@H]1COc2c(N3CCN(C)CC3)c(F)cc3c(=O)c(C(=O)O)cn1c23.C[C@H]1COc2c(N3CCN(C)CC3)c(F)cc3c(=O)c(C(=O)O)cn1c23.O` [LEVOFLOXACIN], the MIC was determined as 2 µg/mL in assay [2]; 0.25 µg/mL in assay [3]; 8 µg/mL in assay [4]; 0.25 µg/mL in assay [5]; 1 µg/mL in assay [6]; 0.25 µg/mL in assay [7]. Also, the MIC in assay [8] was found to be 0.25 µg/mL; in [9], 8 µg/mL; in [11] it was 1 µg/mL. The minimum bactericidal concentration (MBC) in [10] is 2 µg/mL.
Turning to `COc1c(N2CCNC(C)C2)c(F)cc2c(=O)c(C(=O)O)cn(C3CC3)c12` (stereo not drawn) [GATIFLOXACIN], the CC50 in [12] was greater than 150 µM; in assay [13] it was 700 nM; in [14], 200 nM; in [15], 13 µM. Moreover, the MIC amounted to 0.06 µg/mL (≈ 0.16 µM) in [3]; 8 µg/mL (≈ 21.3 µM) in [4]; 0.12 µg/mL (≈ 0.32 µM) in [5]; 0.25 µg/mL (≈ 0.666 µM) in [6]; 0.12 µg/mL (≈ 0.32 µM) in assay [7]; 0.06 µg/mL (≈ 0.16 µM) in assay [8]. Besides, the minimum inhibitory concentration (MIC) in assay [9] came to 8 µg/mL (≈ 21.3 µM); in assay [11], 0.25 µg/mL (≈ 0.666 µM).
